Test system: not listed separately
Assay: Lipophilicity, log P of the compound in 0.1 N HCl solution
Assay type: physicochemical
Conditions: 0.1 N HCl solution; read-out: logP
How it was run: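 Partition coefficients of the hydrochloride salts were measured from 0.1 N HCl solution unless a footnote says otherwise. Some entries were not measured. They were calculated by adding the Δlog P of the corresponding phenanthrene analogues to the measured log P of a reference hydrochloride.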

logP | SMILES
4.89 | CCCCCCCN(CCCCCCC)CC(O)c1cc2ccncc2c2cc(Br)ccc12 (stereo not drawn)
2.03 | CC(C)(C)c1cc(C(O)CC2CCCCN2)c2ccccc2n1 (stereo not drawn)
0.98 | CNCC(O)c1cc2ccccc2c2ccccc12 (stereo not drawn)
1.58 | CC(C)c1cc(C(O)CC2CCCCN2)c2ccccc2n1 (stereo not drawn)
1.75 | CCCCN(CCCC)CC(O)c1cc(Cl)cc2cccnc12 (stereo not drawn)
1.71 | CCCCN(CCCC)CC(O)c1cc(OC)c2cc(OC)c(Cl)cc2n1 (stereo not drawn)
4.38 | CCCCCCN(CCCCCC)CC(O)c1cc(OC)c2cc(Cl)cc(Cl)c2n1 (stereo not drawn)
3.97 | CCCCN(CCCC)CC(O)c1cc(-c2ccccc2C(F)(F)F)nc(C(F)(F)F)c1 (stereo not drawn)
6.11 | CCCCCCN(CCCCCC)CC(O)c1cc(-c2ccccc2)nc(-c2ccccc2)c1 (stereo not drawn)
4.29 | CC(=O)N1CCCCC1CC(O)c1cc(C23CC4CC(CC(C4)C2)C3)nc2c(Cl)cc(Cl)cc12 (stereo not drawn)
6.67 | CCCCNCC(O)c1cc(/C=C/c2ccc(C(F)(F)F)cc2)nc(/C=C/c2ccc(C(F)(F)F)cc2)c1 (stereo not drawn)
0.56 | CCN(CC)CC(O)c1ccc(Cl)c2ccccc12 (stereo not drawn)
2.74 | CC(C)(C)c1cc(C(O)CC2CCCCN2)c2cc(Cl)ccc2n1 (stereo not drawn)
2.69 | Cc1ccc(Oc2cc(C(O)CC3CCCCN3)c3ccccc3n2)cc1 (stereo not drawn)
1.08 | CN(C)CC(O)c1cc2ccccc2c2ccccc12 (stereo not drawn)
2.19 | CCCCN(CCCC)CC(O)c1cccc2cc(Cl)ccc12 (stereo not drawn)
4.4 | CCCCN(CCCC)CC(O)c1cc(-c2ccc(Cl)cc2)c2cc(OC)c(Cl)cc2n1 (stereo not drawn)

logP | SMILES
2.31 | CCCCN(CCCC)CC(O)c1ccc(Cl)c2c(C)ccnc12 (stereo not drawn)
0.68 | CCN(CC)CC(O)c1ccc(Cl)c2c(C)ccnc12 (stereo not drawn)
2.01 | OC(c1cc2ccccc2c2ccccc12)C1CCCCN1 (stereo not drawn)
1.17 | Cc1cc(C)c2ncc(C(O)CC3CCCCN3)cc2c1 (stereo not drawn)
3.4 | Cc1ccc(Oc2cc(C(O)CC3CCCCN3)c3cc(Cl)ccc3n2)cc1 (stereo not drawn)
3.34 | OC(CC1CCNCC1)c1cc2ccc(C(F)(F)F)cc2c2cc(C(F)(F)F)ccc12 (stereo not drawn)
2 | OCCN(CC(O)c1cc2ccccc2c2ccccc12)C1CCCCC1 (stereo not drawn)
0.59 | C=CCN(CC=C)CC(O)c1cc2ccccc2c2ccccc12 (stereo not drawn)
0.94 | CCN(CC)CC(O)c1cc(-c2ccccc2)nc2ccccc12 (stereo not drawn)
3.74 | OC(CC1CC2CCC(CC2)C1)c1cc2ccccc2c2cc(Br)ccc12 (stereo not drawn)
5.4 | CCCCCCN(CCCCCC)CC(O)c1cnc2cc(Cl)ccc2c1Cl (stereo not drawn)
5.67 | CCCCN(CCCC)CC(O)c1cc(-c2ccc(Cl)cc2)c2cc(-c3ccccc3)ccc2n1 (stereo not drawn)
0.12 | CCN(CC)CC(O)c1cc(Cl)cc2cccnc12 (stereo not drawn)
3.47 | CCCCNCC(O)c1cc(-c2ccccc2)nc(-c2ccccc2)c1 (stereo not drawn)
4.03 | CCCCCCCN(CCCCCCC)CC(O)c1cc2ccccc2c2cccnc12 (stereo not drawn)
4.01 | CCCCCN(CCCCC)CC(O)c1cc2ccccc2c2ccccc12 (stereo not drawn)
2.14 | O=C(O)c1ccc2cc(C(O)CC3CCCCN3)c3ccc(C(F)(F)F)cc3c2c1 (stereo not drawn)

Same assay, conditions: buffer

logP | SMILES
9.77 | CCCCCCCCCN(CCCCCCCCC)CCC(O)c1cc2ccc(C(F)(F)F)cc2c2cc(C(F)(F)F)ccc12 (stereo not drawn)

Test system: Plasmodium berghei
Assay: Antimalarial activity against Plasmodium berghei
Assay type: functional
Conditions: not given

SMILES | log(1/C)
CCCCCCCN(CCCCCCC)CC(O)c1cc2ccncc2c2cc(Br)ccc12 (stereo not drawn) | 2.12
CC(C)(C)c1cc(C(O)CC2CCCCN2)c2ccccc2n1 (stereo not drawn) | 2.08
CC(C)(C)c1cc(C(O)CC2CCCCN2)c2cc(Cl)ccc2n1 (stereo not drawn) | 2.48
